Key:
[1] = system: Anti-α-PVP/MDPV polyclonal antibody; experiment: Competitive magnetic bead-based radioimmunoassay; format: binding, rat; settings: MDPV-t2 tracer; for IC50: structurally related cathinones tested at 10 μM and 100 μM only
In short: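 Sera came from male SD rats immunized sc with 100 μg bi-specific KLH conjugate plus 150 μL SAS. The competitive magnetic-bead RIA was specific for IgG binding and used tritium-labeled drug as tracer. Full inhibition curves with unlabeled drug gave IC50; one curve used a racemic homologous tritiated tracer. Analogues were tested only at 10 and 100 μM against 5 nM MDPV-t₂, scored as inhibition of tracer binding.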

[2] = humans; cited from earlier work
drug-specific pAb = settings: pAb from earlier separate α-PVP and MDPV vaccines; cited from earlier work
[3] = MDPV and α-PVP serum concentrations after sc challenge dose; format: in vivo, rat; settings: SAS and vaccinated rats, LC-MS/MS
male SD rats = format: in vivo, rat; settings: SAS control rats; sc
In short: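 Thirteen weeks after initial sc immunization (SAS alone or vaccine plus SAS), male SD rats (n=5–6/group) were habituated 60 min in litter-lined open-field chambers. They then got sc saline or drug at 0.3–5.6 mg/kg in ascending doses, 2–3 days apart, with each drug in a separate study. Video tracking ran 6 h; horizontal distance was summed per rat and reported as mean ± SD.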

[4] = Stability of α-PVP in extracted rat serum; format: physicochemical; settings: 4 °C

Compound	inhibition of MDPV-t2 binding ([1]; 100 μM ligand)	IC50 [1]	other results
CNC(C)Cc1ccc2c(c1)OCO2 (racemic) [MDMA, (±)-3,4-methylenedioxymethamphetamine]	≤ 50%	–	–
CCC(C(=O)c1ccc2c(c1)OCO2)N1CCCC1 (stereo not drawn) [3,4-Methylenedioxy-α-pyrrolidinobutiophenone]	50%	100 µM	–
CC(C(=O)c1ccc2c(c1)OCO2)N1CCCC1 (stereo not drawn) [3,4-Methylenedioxy-α-pyrrolidinopropiophenone]	–	> 100 µM	–
C[C@H](N)C(=O)c1ccccc1 [(S)-Cathinone]	–	> 100 µM	–
CCCC(C(=O)c1ccc2c(c1)OCO2)N1CCCC1 (stereo not shown) [MDPV, 3,4-Methylenedioxypyrovalerone]	–	–	blood concentrations associated with recreational use [2]: 10 to 50 ng/mL; blood concentrations at intoxication and overdose [2]: 50 to 300 ng/mL; pAb affinities constants (drug-specific pAb): micromolar range; serum concentration 24 h after drug administration [3]: below the lower limit of quantitation
CNC(C)C(=O)c1ccc(C)cc1 (stereo not shown) [Mephedrone]	–	> 100 µM	–
CNC(C)C(=O)c1ccc2c(c1)OCO2 (stereo not shown) [Methylone]	–	> 100 µM	–
CCCC(NC)C(=O)c1ccccc1 (stereo not shown) [Pentedrone]	–	> 100 µM	–
CCCC(NC)C(=O)c1ccc2c(c1)OCO2 (stereo not shown) [Pentylone]	–	> 100 µM	–
CCCC(C(=O)c1ccc(C)cc1)N1CCCC1 (stereo not shown) [Pyrovalerone]	–	–	inhibition of MDPV-t2 binding ([1]; 10 μM ligand): 68%
COC(=O)[C@H]1[C@@H](OC(=O)c2ccccc2)C[C@@H]2CC[C@H]1N2C [cocaine]	≤ 50%	–	–
NCCc1ccc(O)c(O)c1 [dopamine]	≤ 50%	–	–
CNC[C@H](O)c1ccc(O)c(O)c1 [epinephrine]	≤ 50%	–	–
CN[C@@H](C)Cc1ccccc1 [methamphetamine]	≤ 50%	–	–
NC[C@H](O)c1ccc(O)c(O)c1 [norepinephrine]	≤ 50%	–	–
c1ccc(C2(N3CCCCC3)CCCCC2)cc1 [phencyclidine]	≤ 50%	–	–
CN[C@@H](C)[C@@H](O)c1ccccc1 [pseudoephedrine]	≤ 50%	–	–
NCCc1c[nH]c2ccc(O)cc12 [serotonin]	≤ 50%	–	–
NCCc1ccc(O)cc1 [tyramine]	≤ 50%	–	–
CCCC(C(=O)c1ccccc1)N1CCCC1 (stereo not drawn) [α-PVP, α-pyrrolidinovalerophenone]	–	–	pAb affinities constants (drug-specific pAb): micromolar range; serum concentration 24 h after drug administration [3]: below the lower limit of quantitation; dose of peak effect on horizontal movement (male SD rats): 1.0 mg/kg; stability in extracted serum [4]: at least 59 h
(S)-Methcathinone	–	> 100 µM	–

— publication PMC6938543 (Vaccine, 2019)
